In brackets after ≈: the same amount, converted by molar mass. Activity calls are given as the source filed them. No cut-off for these calls is given here.
Assays:
Staphylococcus aureus [1] = assay: Antibacterial activity against Staphylococcus aureus ATCC25923 assessed as inhibition of bacterial growth incubated for 24 hrs by broth microdilution assay; type: functional
Summary of the method: (§1)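 Broth microdilution on S. aureus in brain-heart-infusion broth. Double-concentrated half-log dilutions (duplicates) mixed with an equal volume of bacterial suspension at 2×10^5 CFU/mL. Incubated 24 h at 37 °C, 5% CO2. MIC read as the lowest concentration with no visible growth. Reported as mean MIC of three assays. Ampicillin and rifampicin served as references.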

Streptococcus pneumoniae [2] = assay: Antibacterial activity against Streptococcus pneumoniae DSM20566 assessed as inhibition of bacterial growth incubated for 24 hrs by broth microdilution assay; type: functional
Summary of the method: (§2)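 S. pneumoniae was tested by broth microdilution in Todd Hewitt broth with yeast extract. Double-concentrated half-log dilutions (duplicates) were combined 1:1 by volume with inoculum at 2×10^5 CFU/mL, then held 24 h at 37 °C under 5% CO2. MIC was the lowest concentration without visible growth, averaged over three assays. Ampicillin and rifampicin served as references.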

Staphylococcus aureus [3] = assay: Antibacterial activity against Staphylococcus aureus ATCC43000 assessed as inhibition of bacterial growth incubated for 24 hrs by broth microdilution assay; type: functional; summary of the method: as §1
A549 = assay: Cytotoxicity against human A549 cells assessed as reduction in cell viability incubated for 72 hrs by WST-8 assay; type: toxicity, cell-based; conditions: a549, 72 h
Summary of the method: (§3)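 Confluent monolayers in serum-free medium with 0.2 μg/mL trypsin were exposed to six half-log concentrations (maximum 100 μM) for 72 h at 37 °C. WST-8 was added for 2 h and OD read at 450 vs 620 nm (NADH activity). After PBS washes, crystal violet staining was used for viability. At least three assays were run.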

Calu-3 = assay: Cytotoxicity against human Calu-3 cells assessed as reduction in cell viability incubated for 72 hrs by WST-8 assay; type: toxicity, cell-based; conditions: calu-3, 72 h; summary of the method: as §3
Streptococcus pneumoniae [4] = assay: Antibacterial activity against Streptococcus pneumoniae D39 assessed as inhibition of bacterial growth incubated for 24 hrs by broth microdilution assay; type: functional; summary of the method: as §2
Influenza A virus = assay: Antiviral activity against Influenza A virus; type: functional, organism-based

Compound	MIC (Staphylococcus aureus [1]) [µM]	MIC (Streptococcus pneumoniae [2]) [µM]	MIC (Staphylococcus aureus [3]) [µM]	Activity (A549)	Activity (Calu-3)	MIC (Streptococcus pneumoniae [4]) [µM]	Activity (Influenza A virus)
CO[C@H]1/C=C/O[C@@]2(C)Oc3c(C)c(O)c4c(O)c(c(/C=N/N5CCN(C)CC5)c(O)c4c3C2=O)NC(=O)/C(C)=C\C=C\[C@H](C)[C@H](O)[C@@H](C)[C@@H](O)[C@@H](C)[C@H](OC(C)=O)[C@@H]1C [RIFAMPIN]	1 (≈ 0.823 µg/mL)	0.02 (≈ 0.0165 µg/mL)	15.4 (≈ 12.7 µg/mL)	–	–	–	–
CC(C)=CCCC1=C[C@H](c2c(O)cc3c(c2O)C(=O)C[C@@H](c2ccc(O)cc2O)O3)[C@@H](C(=O)c2ccc(O)cc2O)[C@H](c2ccc(O)cc2O)C1	10 (≈ 6.95 µg/mL)	3.16 (≈ 2.2 µg/mL)	10 (≈ 6.95 µg/mL)	Non-Toxic	Non-Toxic	3.16 (≈ 2.2 µg/mL)	–
CC(C)=CCC12Oc3cc(O)c(C4C=C(C)CC(c5ccc(O)cc5O)C4C(=O)c4ccc(O)cc4O)c(O)c3C(=O)C1(O)Oc1cc(O)ccc12 (stereo not drawn)	10 (≈ 7.09 µg/mL)	3.16 (≈ 2.24 µg/mL)	10 (≈ 7.09 µg/mL)	Non-Toxic	Non-Toxic	3.16 (≈ 2.24 µg/mL)	inactive
CC(C)=CC[C@]12Oc3cc(O)c([C@H]4C=C(C)C[C@H](c5ccc(O)cc5O)[C@H]4C(=O)c4ccc(O)cc4O)c(O)c3C(=O)[C@@]1(O)Oc1cc(O)ccc12 [SANGGENON C]	3.16 (≈ 2.24 µg/mL)	2.08 (≈ 1.47 µg/mL)	3.16 (≈ 2.24 µg/mL)	Non-Toxic	Non-Toxic	1.72 (≈ 1.22 µg/mL)	–
CC1(C)S[C@@H]2[C@H](NC(=O)[C@H](N)c3ccccc3)C(=O)N2[C@H]1C(=O)O [AMPICILLIN]	–	–	–	–	–	0.02 (≈ 0.00699 µg/mL)	–

Source: ChEMBL document CHEMBL5226368, “1H NMR-Based Biochemometric Analysis of Morus alba Extracts toward a Multipotent Herbal Anti-Infective” (J Nat Prod, 2023)
